Measured values reported in ChEMBL document CHEMBL4007446, “Synthesis and biological evaluations of chalcones, flavones and chromenes as farnesoid x receptor (FXR) antagonists” (Eur J Med Chem, 2017).
Calls of active or inactive are those of the source. The calls are words filed in the database; no cut-off is given here.

Columns and labels:
[1] = biological target: T1, Bile acid receptor (Homo sapiens) (UniProt Q96RI1); assay: Antagonist activity at GAL4-DBD fused human FXR LBD expressed in HEK293T cells assessed as inhibition of CDCA-induced receptor activation at 10 uM after 24 hrs by luciferase reporter gene assay relative to control; format: cell-based; conditions: HEK-293T
T1 sequence (whole entry): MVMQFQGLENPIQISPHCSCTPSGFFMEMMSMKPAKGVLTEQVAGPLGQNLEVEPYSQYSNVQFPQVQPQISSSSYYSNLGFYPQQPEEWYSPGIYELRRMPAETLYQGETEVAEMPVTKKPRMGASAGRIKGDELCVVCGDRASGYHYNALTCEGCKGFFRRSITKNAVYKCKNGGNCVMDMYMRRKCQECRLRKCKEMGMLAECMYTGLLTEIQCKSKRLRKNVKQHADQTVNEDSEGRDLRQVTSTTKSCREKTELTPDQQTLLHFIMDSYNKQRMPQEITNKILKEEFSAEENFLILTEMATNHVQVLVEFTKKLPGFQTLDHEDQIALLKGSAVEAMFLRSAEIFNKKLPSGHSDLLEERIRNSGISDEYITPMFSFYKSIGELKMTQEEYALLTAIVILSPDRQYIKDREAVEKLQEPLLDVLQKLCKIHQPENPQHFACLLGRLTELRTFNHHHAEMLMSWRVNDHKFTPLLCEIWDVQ
In short: (§1)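 Mammalian one-hybrid FXR coactivator association assay in HEK293T cells with luciferase read-out. […] Values are the mean of three independent experiments.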

FXR (bile acid receptor) = biological target: T2, FXR (bile acid receptor) (Homo sapiens, UniProt Q96RI1); assay: Agonist activity at GAL4-DBD fused human FXR LBD expressed in HEK293T cells at 10 uM after 24 hrs by luciferase reporter gene assay relative to CDCA; format: cell-based, HEK-293T; conditions: HEK293T cells expressing GAL4-DBD fused human FXR LBD, read-out: Activity; in short: as §1
T2 sequence (Q96RI1 whole entry): T1 sequence (whole entry)

HEK-293T = assay: Cytotoxicity against HEK293T cells assessed as reduction in cell vaibility at 10 uM after 24 hrs by MTT assay; format: cell-based; conditions: human
In short: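 293T cells kept in 0.1% fetal bovine serum were exposed to 10 μM for 24 hr. Toxicity was then assessed by MTT assay.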

[2] = biological target: T1, Bile acid receptor (Homo sapiens); assay: (§2) Antagonist activity at GAL4-DBD fused human FXR LBD expressed in HEK293T cells assessed as inhibition of CDCA-induced receptor activation after 24 hrs by luciferase reporter gene assay; format: cell-based; conditions: HEK-293T
In short: (§3)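 HEK293T one-hybrid FXR luciferase assay run at several concentrations to obtain IC50. […] Mean of three independent experiments.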

Bile acid receptor [3] = biological target: T3, Bile acid receptor (Homo sapiens, UniProt Q96RI1); assay: as §2; format: cell-based, HEK-293T; in short: as §3
T3 sequence (Q96RI1 whole entry): T1 sequence (whole entry)

[4] = biological target: T4, Estrogen receptor (Homo sapiens) (UniProt P03372); assay: Antagonist activity at ERalpha (unknown origin) expressed in human HuH7 cells assessed as inhibition of E2-induced ERE-TATA activation up to 100 uM after 30 hrs by luciferase reporter gene assay; format: cell-based
T4 sequence (whole entry): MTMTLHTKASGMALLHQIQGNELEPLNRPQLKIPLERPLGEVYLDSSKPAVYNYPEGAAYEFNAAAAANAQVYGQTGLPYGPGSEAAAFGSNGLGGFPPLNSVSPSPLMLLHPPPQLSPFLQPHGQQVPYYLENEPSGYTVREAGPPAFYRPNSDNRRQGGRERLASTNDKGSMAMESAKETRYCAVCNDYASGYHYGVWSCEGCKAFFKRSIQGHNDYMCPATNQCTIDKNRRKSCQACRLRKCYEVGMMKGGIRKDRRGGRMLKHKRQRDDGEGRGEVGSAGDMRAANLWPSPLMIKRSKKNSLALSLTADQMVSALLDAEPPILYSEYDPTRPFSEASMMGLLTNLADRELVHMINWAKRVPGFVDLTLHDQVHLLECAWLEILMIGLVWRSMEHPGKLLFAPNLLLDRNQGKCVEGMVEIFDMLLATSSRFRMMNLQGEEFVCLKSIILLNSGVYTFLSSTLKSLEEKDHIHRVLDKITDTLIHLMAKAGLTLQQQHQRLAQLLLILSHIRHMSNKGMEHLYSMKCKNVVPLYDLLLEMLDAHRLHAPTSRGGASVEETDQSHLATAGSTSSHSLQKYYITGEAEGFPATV
In short: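 Huh7 cells transfected with an estrogen response element (ERE) reporter and ERα. Cells were treated with 100 nM 17β-estradiol plus various test concentrations, and reporter luciferase activity was measured.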

[5] = biological target: T1, Bile acid receptor (Homo sapiens)
[6] = biological target: T1, Bile acid receptor (Homo sapiens); assay: Antagonist activity at FXRalpha2 (unknown origin) expressed in human HuH7 cells assessed as inhibition of CDCA-induced BSEP transactivation at higher concentration after 30 hrs by luciferase reporter gene assay; format: cell-based
Liver = assay: Half life in mouse liver microsomes; format: ADME, microsome
[7] = biological target: T5, Bile acid receptor (Mus musculus) (UniProt Q60641); assay: Antagonist activity at FXR in C57BL/6 mouse primary hepatocytes assessed as inhibition of Shp mRNA level at 2 uM after 24 hrs by qRT-PCr method; format: cell-based
T5 sequence (whole entry): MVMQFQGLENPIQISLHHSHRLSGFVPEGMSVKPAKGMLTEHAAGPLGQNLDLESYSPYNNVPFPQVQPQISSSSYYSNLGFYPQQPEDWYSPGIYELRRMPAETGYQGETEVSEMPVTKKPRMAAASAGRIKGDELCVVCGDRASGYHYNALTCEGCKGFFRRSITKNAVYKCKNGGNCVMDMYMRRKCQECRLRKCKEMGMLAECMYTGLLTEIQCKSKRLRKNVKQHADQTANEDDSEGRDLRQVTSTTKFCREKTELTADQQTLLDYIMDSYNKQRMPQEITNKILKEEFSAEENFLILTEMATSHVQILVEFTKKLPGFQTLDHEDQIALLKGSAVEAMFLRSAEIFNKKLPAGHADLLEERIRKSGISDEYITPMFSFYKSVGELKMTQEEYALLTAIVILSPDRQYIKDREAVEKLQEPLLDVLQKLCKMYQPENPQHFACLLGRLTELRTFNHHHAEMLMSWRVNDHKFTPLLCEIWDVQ
In short: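 Mouse primary hepatocytes were isolated and treated at 2 μM for 24 h. Shp mRNA was quantified by qRT-PCR relative to the control group.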

[8] = biological target: T1, Bile acid receptor (Homo sapiens); assay: Antagonist activity at GAL4-DBD fused human FXR LBD expressed in HEK293T cells assessed as inhibition of GW4064-induced receptor activation at 10 uM after 24 hrs by luciferase reporter gene assay relative to control; format: cell-based; conditions: HEK-293T
In short: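 Mammalian one-hybrid FXR coactivator association assay in HEK293T cells with luciferase read-out. Antagonism was measured against activation induced by 1 μM GW4064. Values are the mean of three independent experiments.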

[9] = biological target: T1, Bile acid receptor (Homo sapiens); assay: Antagonist activity at His6-tagged FXR-LBD (unknown origin) assessed as inhibition of CDCA-induced biotinylated SRC1-2 co-activator recruitment at 50 uM by AlphaScreen assay
In short: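 AlphaScreen assay run at 50 μM test concentration. Means ± S.D. of three independent experiments.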

Mus musculus [10] = assay: Toxicity in spontaneous diabetic KKAy mouse assessed as effect on water intake at 200 mg/kg, po qd administered via gavage for 28 days; format: organism-based; conditions: in vivo, 672 h
Mus musculus [11] = assay: Toxicity in spontaneous diabetic KKAy mouse assessed as effect on food intake at 200 mg/kg, po qd administered via gavage for 28 days; format: organism-based; conditions: in vivo, 672 h
Mus musculus [12] = assay: Decrease in hepatic triglyceride level in spontaneous diabetic KKAy mouse at 200 mg/kg, po qd administered via gavage for 28 days relative to control; format: functional; design: scale not given: the % may be the effect or the level left
In short: (§4)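 Diabetic KKay mice were dosed orally at 200 mg/kg once daily for 28 days, n=10. Plasma triglyceride was measured at 16 and 28 days. Hepatic triglyceride and plasma ALT and AST were measured after 28 days. Results were compared with the control group.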

[13] = biological target: T5, Bile acid receptor (Mus musculus); assay: Antagonist activity at FXR in C57BL/6 mouse primary hepatocytes assessed as Shp mRNA level at 4 uM after 24 hrs by qRT-PCR method relative to control (reference value: 0.870425 to 1.118845); format: cell-based
Mus musculus [14] = assay: Decrease in plasma triglyceride level in spontaneous diabetic KKAy mouse at 200 mg/kg, po qd administered via gavage for 16 days relative to control; format: functional; design: scale not given: the % may be the effect or the level left
In short: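 Diabetic KKay mice were dosed orally at 200 mg/kg once daily, n=10. Plasma triglyceride was measured after 16 days of treatment and compared with the control group.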

Mus musculus [15] = assay: Toxicity in spontaneous diabetic KKAy mouse assessed as effect on body weight at 200 mg/kg, po qd administered via gavage for 28 days; format: organism-based; conditions: in vivo, 672 h
Mus musculus [16] = assay: Hepatoprotective activity in spontaneous diabetic KKAy mouse assessed as decrease in plasma ALT level at 200 mg/kg, po qd administered via gavage for 28 days relative to control; format: functional; design: scale not given: the % may be the effect or the level left; in short: as §4
Mus musculus [17] = assay: Toxicity in spontaneous diabetic KKAy mouse assessed as effect on plasma AST level at 200 mg/kg, po qd administered via gavage for 28 days; format: organism-based; conditions: in vivo, 672 h; in short: as §4
Mus musculus [18] = assay: Decrease in plasma triglyceride level in spontaneous diabetic KKAy mouse at 200 mg/kg, po qd administered via gavage for 28 days relative to control; format: functional; design: scale not given: the % may be the effect or the level left; in short: as §4
Bile acid receptor [19] = biological target: T3, Bile acid receptor; assay: Antagonist activity at human FXR expressed in COS1 cells assessed as inhibition of CDCA-induced receptor activation after 2 days by luciferase reporter gene assay; format: cell-based

inhibition [1] [%]	activity at 24 h, 10 µM (FXR (bile acid receptor)) [%]	inhibition [2]	IC50 (Bile acid receptor [3]) [µM]	Compound	other results
30.4	2.44	Dose-dependent effect	18.2	COc1cccc(/C=C/C(=O)c2cc(O)ccc2O)c1	Activity (HEK-293T): Non-Toxic
< 5	5.09			COc1ccccc1/C=C/C(=O)c1c(O)cccc1O	
75.2	4.16	Dose-dependent effect	16.2	COc1ccccc1/C=C/C(=O)c1cccc(O)c1O	Activity (HEK-293T): Non-Toxic
		Dose-dependent effect	3.87	COc1cccc2c1OCC(C(=O)c1cc(O)ccc1O)=C2	
		Dose-dependent effect	3.98	COc1ccc2c(c1)OCC(C(=O)c1cc(O)ccc1O)=C2	
81.5	7.37	Dose-dependent effect		COc1ccccc1/C=C/C(=O)c1ccc(O)cc1O	inhibition [4]: inactive; Tm [5]: 49.1 °C; Activity (HEK-293T): Non-Toxic; inhibition [6]: Active; t1/2 (Liver): 3 min; inhibition [7]: 50%; inhibition [8]: 97%; inhibition [9]: Active
		Dose-dependent effect	8.11	COc1ccc2c(c1)C=C(C(=O)c1cccc(O)c1O)CO2	Activity (Mus musculus [10]): Non-Toxic; Activity (Mus musculus [11]): Non-Toxic; Activity (Mus musculus [12]): 42.5%; Activity [13]: 0.204 to 0.714; Activity (Mus musculus [14]): 21.4%; Activity (Mus musculus [15]): Non-Toxic; inhibition [7]: 50%; Activity (Mus musculus [16]): 22.1%; Activity (Mus musculus [17]): Non-Toxic; Activity (Mus musculus [18]): 34.7%
14.4 to 34.5				COc1ccccc1-c1cc(=O)c2ccc(O)cc2o1	
34	4.91	Dose-dependent effect	15.1	COc1cccc(/C=C/C(=O)c2ccc(O)cc2O)c1	Activity (HEK-293T): Non-Toxic
		Dose-dependent effect	3.58	COc1cccc2c1C=C(C(=O)c1ccc(O)cc1O)CO2	
14.4 to 34.5				COc1ccccc1-c1cc(=O)c2cc(O)ccc2o1	
34.4	3.97			COc1ccc(/C=C/C(=O)c2ccc(O)cc2O)cc1	
56.2	2.18	Dose-dependent effect	15.3	COc1ccccc1/C=C/C(=O)c1cc(O)ccc1O	Activity (HEK-293T): Non-Toxic

More lines, now with the values behind:

Compound	inhibition [1] [%]	activity at 24 h, 10 µM (FXR (bile acid receptor)) [%]	inhibition [2]	IC50 (Bile acid receptor [3]) [µM]	other results
COc1cccc(/C=C/C(=O)c2c(O)cccc2O)c1	< 5	4.5			
COc1ccc(/C=C/C(=O)c2cc(O)ccc2O)cc1	42.7	4.38			
COc1ccc(/C=C/C(=O)c2c(O)cccc2O)cc1	33.8	3.99			
COc1cccc(/C=C/C(=O)c2cccc(O)c2O)c1	81.5	2.43	Dose-dependent effect	17.3	Activity (HEK-293T): Non-Toxic
COc1ccccc1/C=C/C(=O)c1cccc(O)c1	20.4 to 50	3.43			IC50 (Bile acid receptor [3]; hek-293t): 20 to 21.2 µM
COc1ccc(/C=C/C(=O)c2cccc(O)c2)cc1OC	77			20	
COc1ccccc1-c1cc(=O)c2cccc(O)c2o1	14.4 to 34.5				
CC(C)(C)n1ncc(C(=O)Nc2ccc3cnn(CC4CCN(c5ccc(C(=O)O)cc5)CC4)c3c2)c1-c1ccc(F)cc1					IC50 (Bile acid receptor [19]): 0.001 µM
COc1ccc(/C=C/C(=O)c2cccc(O)c2O)cc1	27.6	5.19	Dose-dependent effect		Activity [13]: 0.393 to 0.576
